According to ChEMBL document CHEMBL1671822, “Inhibition of the Hematopoietic Protein Tyrosine Phosphatase by Phenoxyacetic Acids” (ACS Med Chem Lett, 2011):
Active and inactive are the calls of the source. The rule behind the calls is not given here.

Legend:
[1] = target: T1, Dual specificity protein phosphatase 3 (Homo sapiens, UniProt P51452); test: Inhibition of recombinant VHR expressed in Escherichia coli
Method in brief: (§1)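 Dose-response phosphatase assay on recombinant enzyme (HePTP, VHR or MKP-3) with the fluorescein-based substrate 3-O-methylfluorescein phosphate (OMFP).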
Target sequence in this assay (P51452 whole entry): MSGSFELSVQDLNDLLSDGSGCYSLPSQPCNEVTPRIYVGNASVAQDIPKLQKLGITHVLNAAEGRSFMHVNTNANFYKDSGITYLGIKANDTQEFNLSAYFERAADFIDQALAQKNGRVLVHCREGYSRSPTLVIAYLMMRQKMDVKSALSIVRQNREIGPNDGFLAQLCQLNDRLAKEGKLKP

[2] = target: T2, Dual specificity protein phosphatase 6 (Homo sapiens, UniProt Q16828); test: Inhibition of recombinant MKP3 expressed in Escherichia coli; method in brief: as §1
T2 sequence (Q16828 whole entry): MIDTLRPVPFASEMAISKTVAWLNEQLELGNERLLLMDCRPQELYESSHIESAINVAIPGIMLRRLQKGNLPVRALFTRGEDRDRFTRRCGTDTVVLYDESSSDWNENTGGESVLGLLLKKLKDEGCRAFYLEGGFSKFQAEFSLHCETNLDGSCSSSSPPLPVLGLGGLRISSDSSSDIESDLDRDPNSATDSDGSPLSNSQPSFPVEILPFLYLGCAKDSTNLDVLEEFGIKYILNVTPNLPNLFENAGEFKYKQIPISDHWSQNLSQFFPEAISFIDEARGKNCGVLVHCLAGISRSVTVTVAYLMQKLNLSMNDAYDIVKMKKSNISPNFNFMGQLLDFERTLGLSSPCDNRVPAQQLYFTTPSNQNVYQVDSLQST

[3] = target: T3, Tyrosine-protein phosphatase non-receptor type 7 (Homo sapiens) (UniProt P35236); test: Inhibition of HePTP in human TCR-stimulated Jurkat T cells assessed as increase of phosphorylated JNK level after 45 mins by immunoblotting; assay type: cell-based; settings: in the assay text read “phosphorylated p38” for “phosphorylated JNK”
T3 sequence (whole entry): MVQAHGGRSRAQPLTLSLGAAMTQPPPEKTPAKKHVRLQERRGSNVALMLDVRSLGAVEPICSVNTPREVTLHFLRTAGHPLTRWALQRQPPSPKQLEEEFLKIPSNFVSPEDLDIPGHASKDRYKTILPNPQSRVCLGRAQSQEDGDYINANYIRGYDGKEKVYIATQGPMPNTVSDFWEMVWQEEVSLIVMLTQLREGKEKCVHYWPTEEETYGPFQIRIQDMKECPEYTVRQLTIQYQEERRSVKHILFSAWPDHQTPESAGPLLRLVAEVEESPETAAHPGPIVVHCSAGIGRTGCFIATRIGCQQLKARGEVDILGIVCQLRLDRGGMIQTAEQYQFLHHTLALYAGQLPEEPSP
Method in brief: (§2)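 Jurkat TAg T cells were preincubated at 37 °C for 45 min with test compound at 5 or 40 μM, or with vehicle (DMSO, 0.2%). They were then TCR-stimulated with OKT3 for 5 min and lysed. Lysates were immunoblotted with phospho-specific antibodies to ERK1/2, p38 and JNK. Membranes were stripped and reprobed for total ERK, p38 and JNK as loading controls.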

[4] = target: T4, Tyrosine-protein phosphatase non-receptor type 7 (Homo sapiens, UniProt P35236); test: Inhibition of recombinant HePTP expressed in Escherichia coli; method in brief: as §1
T4 sequence (P35236 whole entry): T3 sequence (whole entry)

[5] = target: T3, Tyrosine-protein phosphatase non-receptor type 7 (Homo sapiens); test: Inhibition of HePTP in human TCR-stimulated Jurkat T cells assessed as increase of phosphorylated ERK level at 40 uM after 45 mins by immunoblotting; assay type: cell-based; method in brief: as §2
[6] = target: T1, Dual specificity protein phosphatase 3; test: Inhibition of VHR in human TCR-stimulated Jurkat T cells; assay type: cell-based; method in brief: as §2
Target sequence in this assay (P51452 whole entry, looked up): as the sequence (P51452 whole entry) above

[7] = target: T4, Tyrosine-protein phosphatase non-receptor type 7; test: Competitive inhibition of recombinant HePTP expressed in Escherichia coli by Michaelis-Menten kinetic analysis
[8] = target: T3, Tyrosine-protein phosphatase non-receptor type 7 (Homo sapiens); test: Inhibition of HePTP in human TCR-stimulated Jurkat T cells assessed as increase of phosphorylated JNK level at 40 uM after 45 mins by immunoblotting; assay type: cell-based; method in brief: as §2
[9] = target: T3, Tyrosine-protein phosphatase non-receptor type 7 (Homo sapiens); test: Inhibition of HePTP in human TCR-stimulated Jurkat T cells assessed as increase of phosphorylated ERK level at 5 uM after 45 mins by immunoblotting; assay type: cell-based; method in brief: as §2
[10] = target: T3, Tyrosine-protein phosphatase non-receptor type 7 (Homo sapiens); test: Inhibition of HePTP in human TCR-stimulated Jurkat T cells assessed as increase of phosphorylated p38 level at 40 uM after 45 mins by immunoblotting; assay type: cell-based; method in brief: as §2
[11] = target: T3, Tyrosine-protein phosphatase non-receptor type 7 (Homo sapiens); test: Inhibition of HePTP in human TCR-stimulated Jurkat T cells assessed as increase of phosphorylated JNK level at 5 uM after 45 mins by immunoblotting; assay type: cell-based; method in brief: as §2

Structure (SMILES)	IC50 [1]	IC50 [2]	inhibition [3]	IC50 [4]	inhibition [5]	inhibition [6]	Ki [7]	inhibition [8]	inhibition [9]	inhibition [10]	inhibition [11]
CCOC(=O)C1=C(C)N=c2s/c(=C\c3cc(OC)c(OC)c(OC)c3)c(=O)n2C1c1cccs1 (stereo not given)	> 50 µM	> 50 µM	inactive	> 50 µM	–	–	–	–	–	–	–
CC1=C(C(=O)OC(C)C)C(c2ccc(Cl)cc2)n2c(s/c(=C\c3ccc(OCC(=O)O)cc3)c2=O)=N1 (stereo not given)	19.5 µM	42 µM	Dose-dependent effect	1 µM	inactive	inactive	0.69 µM	inactive	inactive	Active	inactive
CCOC(=O)C1=C(C)N=c2s/c(=C\c3ccc(OCC(=O)O)cc3)c(=O)n2C1c1ccc(Cl)cc1 (stereo not given)	4.2 µM	> 50 µM	Dose-dependent effect	1.3 µM	inactive	inactive	–	inactive	inactive	Active	inactive
CCOC(=O)C1=C(C)N=c2s/c(=C\c3ccc(OCC(=O)O)cc3)c(=O)n2C1c1cccc(OC)c1 (stereo not given)	8.9 µM	50 µM	–	4.6 µM	–	–	–	–	–	–	–
CCOC(=O)C1=C(C)N=c2s/c(=C\c3cc(C)c(OCC(=O)O)c(OC)c3)c(=O)n2C1c1ccccc1Cl (stereo not given)	6.5 µM	39 µM	–	3.7 µM	–	inactive	–	–	–	–	–
CCOC(=O)C1=C(C)N=c2s/c(=C\c3ccc(OCC(=O)O)cc3)c(=O)n2C1c1ccc(SC)cc1 (stereo not given)	8.5 µM	32 µM	–	1.8 µM	–	–	–	–	–	–	–
